One may read the IC50 as the concentration that inhibits the measured activity by half. In general, bioavailability refers to dose-corrected exposure relative to a reference, in per cent.

Data set [1] deals with KARPAS-299. The data set is described as follows: Inhibition of RAS/RAF/MAPK signaling in human Karpas299 cells assessed as ERK phosphorylation. The data set is classed as cell-based. A digest of the protocol:
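Karpas-299 cells treated for 4 h with increasing concentrations or DMSO. Phospho-ERK and phospho-Akt read by Western blot.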

Data set [2] is described as follows: Induction of apoptosis in mouse Ba/F3 NPM-ALK cells at 50 nM after 48 hrs by annexin V assay. Format: functional. A digest of the protocol:
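Parental Ba/F3 (with IL-3), Ba/F3 NPM-ALK or SU-DHL-1 cells treated with 50 nM or DMSO for 48 h. Annexin V/7-AAD staining read by flow cytometry; percent Annexin V-positive cells counted.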

In data set [3] the test system is Mus musculus. The data set is described as follows: Toxicity in mouse Ba/F3 NPM-ALK cells xenografted in SCID beige mouse assessed as reduction in spleen weight at 10 mg/kg, po. To be noted: in vivo. Also noted: dose 10 mg/kg, route oral; scale not given: the % may be the effect or the level left. Format: organism-based.
The nature of data set [4]: Antiproliferative activity against mouse Ba/F3 NPM-ALK cells assessed as luciferase expression after 2 to 3 days. Format: functional, cell-based. The gist of the method: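 Ba/F3 cells carrying luciferase, either parental (with IL-3) or transformed by NPM-ALK or TEL-kinase fusions, 25,000 per well with serial dilutions or DMSO for 2–3 days. Bright-Glo luminescence taken as proliferation/survival. IC50 from curve fit.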

Data set [5] concerns KARPAS-299. The data set is described as follows: Antiproliferative activity against human Karpas299 cells assessed as luciferase expression after 72 hrs. Format: functional, cell-based. To be noted: KARPAS-299, 72 h. A digest of the protocol:
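Luciferase-expressing Karpas-299 or SU-DHL-1 cells, 25,000 per well, exposed to serial dilutions or DMSO for 72 h. Bright-Glo luminescence normalized to DMSO wells as percent survival. IC50 from curve fit.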

In data set [6] the target is T1, Signal transducer and activator of transcription 5A (Mus musculus) (UniProt P42230).
T1 sequence (whole entry): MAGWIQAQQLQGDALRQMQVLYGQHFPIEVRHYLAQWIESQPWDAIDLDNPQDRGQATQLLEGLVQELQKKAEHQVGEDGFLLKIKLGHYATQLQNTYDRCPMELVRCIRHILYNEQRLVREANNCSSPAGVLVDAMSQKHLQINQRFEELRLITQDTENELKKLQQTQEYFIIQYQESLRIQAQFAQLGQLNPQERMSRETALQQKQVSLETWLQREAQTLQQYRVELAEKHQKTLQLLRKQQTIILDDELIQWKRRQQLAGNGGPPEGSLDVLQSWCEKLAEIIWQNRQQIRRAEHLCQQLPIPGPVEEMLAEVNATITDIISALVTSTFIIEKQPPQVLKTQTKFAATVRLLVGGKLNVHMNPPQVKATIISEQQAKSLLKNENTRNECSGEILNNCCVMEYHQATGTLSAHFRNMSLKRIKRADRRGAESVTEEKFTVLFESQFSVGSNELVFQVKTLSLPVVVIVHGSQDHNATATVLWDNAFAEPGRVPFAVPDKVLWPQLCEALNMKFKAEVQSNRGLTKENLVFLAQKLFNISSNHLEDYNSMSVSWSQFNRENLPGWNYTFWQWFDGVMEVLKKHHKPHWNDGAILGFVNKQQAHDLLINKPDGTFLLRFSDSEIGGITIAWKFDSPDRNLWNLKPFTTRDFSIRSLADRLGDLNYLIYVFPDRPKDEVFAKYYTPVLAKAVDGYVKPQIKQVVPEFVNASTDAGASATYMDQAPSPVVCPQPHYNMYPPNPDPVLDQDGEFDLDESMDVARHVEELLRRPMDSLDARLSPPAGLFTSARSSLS
Description: Inhibition of STAT5 phosphorylation in mouse Ba/F3 NPM-ALK cells. Format: cell-based. A digest of the protocol:
(§1)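 Ba/F3 NPM-ALK, Karpas-299 or SU-DHL-1 cells treated for 4 h with DMSO or increasing concentrations. STAT3 and STAT5 phosphorylation read by Western blot of lysates.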

In data set [7] the test system is KARPAS-299. The data set is described as follows: Cell cycle arrest in human Karpas299 cells by accumulation in S phase at 25 nM after 72 hrs. The data set is classed as functional. The gist of the method:
(§2)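 Karpas-299 cells exposed to 25 nM or DMSO for 24, 48 and 72 h, then fixed, stained with propidium iodide and analyzed for cell cycle distribution by flow cytometry. Three separate experiments.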

Data set [8] relates to KARPAS-299. Description: Antilymphomal activity against human Karpas299 cells xenografted in SCIDbeige mouse assessed as reduction in CD30 expression in lymph nodes after 3.5 weeks of […] at 10 mg/kg for 3 days. Format: functional, organism-based. Also noted: dose 10 mg/kg. The gist of the method:
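Female Fox Chase SCID_Beige mice given Karpas-299 cells i.v. and left 3.5 weeks until lymphomas were palpable. Then dosed at 10 mg/kg or vehicle for 3 days. Killed 4 h after the third dose. Excised lymph node sections scored for CD30 by immunohistochemistry.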
In general terms: In xenograft studies the graft and the host belong to different species.

The test system of data set [9] is Mus musculus. Description: Toxicity in human Karpas299 cells xenografted in SCID beige mouse at 10 mg/kg, po. Format: organism-based, KARPAS-299. Also noted: dose 10 mg/kg, route oral. To be noted: in vivo. A digest of the protocol:
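Female Fox Chase SCID_Beige mice bearing i.v. Karpas-299 cells received 10 mg/kg orally once daily from 72 h after injection. Watched for signs of compound- or disease-related toxicity.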

Data set [10] is described as follows: Bioavailability in human Karpas299 cells xenografted SCID beige mouse at 20 mg/kg. The data set is classed as ADME, organism-based, KARPAS-299. To be noted: in vivo. The gist of the method: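 Mice given a single oral dose of 20 mg/kg as a solution in 10% 1-methyl-2-pyrrolidinone/90% PEG 300. Plasma levels measured to give Cmax, bioavailability and elimination half-life.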

A short description of data set [11]: Antilymphomal activity against mouse Ba/F3 NPM-ALK cells xenografted in SCID beige mouse assessed as reduction in bioluminescence signal at 10 mg/kg, po once daily after 2 weeks relative to control. Format: functional. Also noted: scale not given: the % may be the effect or the level left. A digest of the protocol: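 Female Fox Chase SCID_Beige mice injected in the tail vein with 1 × 10⁶ luciferase-expressing Ba/F3 BCR-ABL or Ba/F3 NPM-ALK cells. From 72 h, 10 mg/kg given orally once daily in 10% 1-methyl-2-pyrrolidinone/90% PEG 300, or vehicle. Bioluminescence imaged after 2 weeks; spleens weighed.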

Data set [12] deals with KARPAS-299. The data set is described as follows: Inhibition of human Karpas299 cells assessed as reduction in CD30 receptor expression on cell surface after 24 hrs. Also noted: scale not given: the % may be the effect or the level left. The data set is classed as functional. The gist of the method:
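Karpas-299 cells cultured with drug for 24 h. Surface CD30 receptor expression then measured.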

Data set [13] concerns KARPAS-299. The data set is described as follows: Antilymphomal activity against human Karpas299 cells xenografted in SCID beige mouse assessed as reduction in downstream target STAT3 phosphorylation after 3.5 weeks of […] at 10 mg/kg for 3 days. The data set is classed as functional, organism-based. Also noted: dose 10 mg/kg. A digest of the protocol:
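Female Fox Chase SCID_Beige mice given 1 × 10⁶ Karpas-299 cells by tail vein. Treatment began at 3.5 weeks, once palpable lymphomas had formed. Drug at 10 mg/kg or vehicle for 3 days, 3 mice per arm. Killed 4 h after the third dose. Excised lymph nodes immunoblotted for NPM-ALK and Stat3 phosphorylation.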

For data set [14], the system named is KARPAS-299. Description: Cell cycle arrest in human Karpas299 cells by accumulation in G1 phase at 25 nM after 72 hrs. Format: functional. The gist of the method:
as §2

In data set [15] the target is T2, Signal transducer and activator of transcription 5A (Homo sapiens) (UniProt P42229).
T2 sequence (whole entry): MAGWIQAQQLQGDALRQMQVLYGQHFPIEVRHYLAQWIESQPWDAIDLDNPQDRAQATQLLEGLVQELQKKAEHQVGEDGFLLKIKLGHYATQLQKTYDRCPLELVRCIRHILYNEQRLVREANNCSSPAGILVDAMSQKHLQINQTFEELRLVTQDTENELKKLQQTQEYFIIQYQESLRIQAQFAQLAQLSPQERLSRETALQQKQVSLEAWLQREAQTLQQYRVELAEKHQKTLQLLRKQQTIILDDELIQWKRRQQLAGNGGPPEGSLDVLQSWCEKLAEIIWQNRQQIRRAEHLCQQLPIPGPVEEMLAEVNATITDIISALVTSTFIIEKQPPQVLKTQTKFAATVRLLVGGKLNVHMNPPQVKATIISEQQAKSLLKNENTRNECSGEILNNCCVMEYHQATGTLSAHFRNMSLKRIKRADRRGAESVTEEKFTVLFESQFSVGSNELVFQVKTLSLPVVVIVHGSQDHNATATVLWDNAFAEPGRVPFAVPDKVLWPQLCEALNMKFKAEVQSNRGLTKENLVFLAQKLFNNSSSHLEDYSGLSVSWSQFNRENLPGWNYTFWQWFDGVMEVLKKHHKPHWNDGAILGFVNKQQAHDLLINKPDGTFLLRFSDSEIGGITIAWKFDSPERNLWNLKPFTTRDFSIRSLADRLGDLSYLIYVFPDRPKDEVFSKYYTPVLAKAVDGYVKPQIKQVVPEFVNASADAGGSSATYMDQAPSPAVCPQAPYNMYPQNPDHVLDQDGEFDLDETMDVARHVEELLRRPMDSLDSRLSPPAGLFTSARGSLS
Description: Inhibition of STAT5 phosphorylation in human Karpas299 cells. Format: cell-based. To be noted: KARPAS-299. The gist of the method:
as §1

For data set [16], the target named is T2, Signal transducer and activator of transcription 5A (Homo sapiens). The data set is described as follows: Inhibition of STAT5 phosphorylation in human SUDHL1 cells. Format: cell-based. A digest of the protocol:
as §1

In data set [17] the test system is KARPAS-299. The data set is described as follows: Induction of apoptosis in human Karpas299 cells at 50 nM after 48 hrs by annexin V assay. The data set is classed as functional. To be noted: in the assay text read “72 hrs” for “48 hrs”. The gist of the method:
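Karpas-299 cells given 50 nM or DMSO, with flow cytometry every 24 h up to 72 h. Annexin V staining gave the percent of positive cells.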

Activity calls are given as the source filed them. The calls are words filed in the database; no cut-off is given here.

In the case of `COc1cc(N2CCC(N3CCN(C)CC3)CC2)ccc1Nc1ncc(Cl)c(Nc2ccccc2S(=O)(=O)C(C)C)n1` [TAE-684], the Activity entry is “Dose-dependent effect” in the data set on KARPAS-299 [1]; 85% in data set [2]; 80% with Mus musculus [3]; “Dose-dependent effect” in data set [6]; 14% in the data set with KARPAS-299 [7]; “Non-toxic” in the data set on Mus musculus [9]. The Activity is over 99% in data set [11]; 80% with KARPAS-299 [12]; 72% in the data set on KARPAS-299 [14]; “Dose-dependent effect” in data set [15]; “Dose-dependent effect” in data set [16]; 20% with KARPAS-299 [17]. Besides, the IC50 (in data set [4]; with KARPAS-299 [5]) was 3 nM each time. In addition, the result with KARPAS-299 [8] and in the data set on KARPAS-299 [13] was Active. In data set [10], this compound came in with a bioavailability of 60%.

For the origin of these results see ChEMBL document CHEMBL1156430, “Identification of NVP-TAE684, a potent, selective, and efficacious inhibitor of NPM-ALK” (Proc Natl Acad Sci U S A, 2007).
